Screens (PubChem)
Sampled rows, rich in hits. Any-hit rate of the full collection: about 1.7%.
PglD inh: C. jejuni PglD acetyltransferase inhibitors, primary screen, biochemical, DTNB colorimetric, single point | UDP-N-acetylbacillosamine N-acetyltransferase PglD (Campylobacter jejuni) | purified PglD enzyme, DTNB colorimetric CoA detection | hit rate 0.098% among 360,000 | inhibition, % at 12.5 µM; in the data active means inhibition above about 16%, passing the limit was not always enough
Rtt109 Vps75: inhibitors of C. albicans Rtt109/Vps75 HAT, primary screen, biochemical, ThioGlo CoA-SH fluorescence, plate reader | Histone acetyltransferase RTT109 (Candida albicans (strain SC5314 / ATCC MYA-2876)), … | purified Rtt109/Vps75, 4 h | inhibition, % at 34.9 µM | hit rate 0.16% among 330,000 | AID 540336, 2011;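 active means inhibition of at least 50% in every replicate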
Target sequence (Q5AAJ8 whole entry, looked up): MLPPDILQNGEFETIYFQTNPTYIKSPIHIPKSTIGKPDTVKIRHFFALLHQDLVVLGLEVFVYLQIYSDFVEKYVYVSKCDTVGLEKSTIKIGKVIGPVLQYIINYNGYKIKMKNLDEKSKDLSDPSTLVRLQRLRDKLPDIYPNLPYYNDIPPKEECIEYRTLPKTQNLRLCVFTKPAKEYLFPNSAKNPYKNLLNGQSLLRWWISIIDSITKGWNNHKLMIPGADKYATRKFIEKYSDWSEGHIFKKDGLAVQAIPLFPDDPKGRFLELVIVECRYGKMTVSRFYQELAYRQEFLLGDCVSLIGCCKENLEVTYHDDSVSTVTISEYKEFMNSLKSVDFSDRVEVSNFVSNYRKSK
SKKanGAS inh: S. pyogenes SKKanGAS growth inhibitors in kanamycin, primary screen, streptokinase expression inhibitor project, SKKanGAS strain, BacTiter-Glo luminescence; hit rate 1.3% among 300,000; 6 h; inhibition, % at 7.5 µM;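 active means mean replicate score, as percent of positive control median, at least 50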;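 further: strain carries kanamycin resistance gene driven by streptokinase promoter and grows in 40 µg/ml kanamycin; loss of luminescence reflects streptokinase promoter inhibition or plain growth inhibition; 0% = median of DMSO wells and 100% = positive control at its reference dose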
PfHsp90 set2: growth inhibition of PfHsp90-expressing yeast, primary screen, antimalarial PfHsp90 inhibitor project, S. cerevisiae, BacTiter-Glo luminescence, single point, set 2. BacTiter-Glo ATP, 48 h; yeast lacking PDR1 and PDR3 efflux regulators. inhibition, % at 9.4 µM. hit rate 0.32% among 310,000. AID 504621, 2011;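 active means every replicate shows inhibition above about 80%, whatever the replicate mean, limit read from the data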;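 further: 0% = DMSO neutral controls and 100% = 20 µM radicicol positive controls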
FN deposit inh: inhibitors of fibronectin matrix deposition, primary screen, AH1F cells, Alexa488-fibronectin fluorescence, plate reader; AID 743247, 2014; inhibition, % at 12.6 µM; hit rate 0.086% among 350,000; AH1F fibroblasts, overnight;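 active means mean inhibition across replicates of 30% or more, regardless of how many single replicates reach that level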;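 further: positive control wells lacked labelled fibronectin entirely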
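Measured by – fluorescence 485/525 nm · System – AH1F fibroblast monolayer, labelled fibronectin deposition · Amount – 10000 cells per well · Buffer or medium – serum-reduced DMEM (2% serum) · Doses – single dose, pinned · Also added – fluorescent fibronectin at 24 nM final · Schedule – 1 h cell attachment, overnight exposure to compound and label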
CSC inhib: cancer stem cell viability inhibitors, primary screen, luminescence | cancer stem cell-like cells viability | inhibition, % at 7.5 µM | hit rate 1.1% among 300,000 | AID 2717, 2010; in the data active means inhibition above about 75%; tested in HMLE shEcad cells
An asterisk follows results filed as active; x = no result shown.

SMILES	PglD inh	Rtt109 Vps75	SKKanGAS inh	PfHsp90 set2	FN deposit inh	CSC inhib
Cc1ccccc1-c1ccc([C@@H]2[C@@H](CO)N3CCCCN(C(=O)Cc4ccccn4)C[C@@H]23)cc1	-2.1	x	x	x	x	x
N#Cc1cccc(-c2ccc([C@@H]3[C@H]4CN(C(=O)Cc5cccnc5)CCCCN4[C@H]3CO)cc2)c1	2.1	x	x	x	x	x
COC1CCC(OC2CC(C3(C)CCC4(CC(O)C(C)C(C(C)/C=C(\C)C(=O)C(C)CC(C)C(=O)O)O4)O3)OC3(OC(C4OC(O)(CO)C(C)CC4C)CC3C)C2C)OC1C (centres undefined)	x	-2.0	x	105.7*	-6.7	x
Cc1ccc(-c2cc(-c3ccc(C)cc3)[n+](-c3ccc(C(=O)[O-])cc3)c(-c3ccc(C)cc3)c2)cc1	2.8	9.3	77.9*	0.1	0.7	17.0
C[C@H](CO)N1C[C@H](C)[C@H](CN(C)C(=O)Oc2cccc3ccccc23)OCc2cn(nn2)CCCC1=O	x	x	x	x	0.0	x
CC12CCC3C(CCC4(O)CC(O)CCC34C=O)C1(O)CCC2C1=CC(=O)OC1 (centres undefined)	x	-0.5	x	8.8	19.5	x
CN1C(=O)/C(=C\c2ccc(Br)s2)C(=O)NC1=S	3.1	6.7	0.1	56.2	-13.3	15.7
O=C(O)[C@@H]1[C@@H](CO)[C@@H]2Cn3c(ccc(-c4cccnc4)c3=O)[C@H]1N2C(=O)Nc1cc(F)ccc1F	21.4	x	x	x	5.5	x
CCC(C)n1c(O)c(C=NCCc2ccccc2)c(=O)[nH]c1=S (centres undefined)	19.2	3.6	-0.3	1.4	2.9	-3.9
O=c1[nH]c(CN2CC=C(c3ccccc3)CC2)nc2cc(C(F)(F)F)ccc12	-0.4	2.8	6.4	-4.1	x	-12.8
O=C(Nc1nccs1)c1c(O)c2c(n(Cc3ccco3)c1=O)CCCC2	-9.4	-2.0	55.0*	-15.5	-6.8	8.6
COC(=O)[C@@H]1[C@@H](CO)[C@@H]2Cn3c(cccc3=O)[C@H]1N2C(=O)C1CC1	-0.6	x	x	x	x	x
COC(=O)C[C@H]1CC[C@@H]2NC[C@H](O)COC[C@H]2O1	-3.0	x	x	x	3.5	x
C[C@H]1C[C@@H](C)C(=O)[C@@H]([C@H](O)CC2CC(=O)NC(=O)C2)C1	-0.5	2.0	-2.3	105.8*	x	-12.9
COc1ccc(CCNC(=O)c2c(N)n(CCN3CCOCC3)c3nc4ccccc4nc23)cc1	2.0	-10.5	50.5*	23.8	x	42.3
CCCC#Cc1ccc([C@H]2[C@H](CO)N3CCCCN(C(=O)Cc4ccccn4)C[C@@H]23)cc1	-1.0	x	x	x	x	x
CC1CCC(C(C)C)C(OC(=O)COC(=O)c2ccccc2N)C1 (centres undefined)	x	6.2	67.4*	-1.8	x	22.8
Cc1c2ccncc2c(C)c2c1[nH]c1ccccc12	4.8	10.2	86.1*	-4.7	-3.7	108.7*
CCCCn1c(=O)c(C(=O)NCCc2ccccc2)c(O)c2ccccc21	4.2	-23.3	54.5*	37.3	-1.1	44.7
CC[C@H](C)[C@@H]1O[C@@]2(C=CC1C)CC1C[C@@H](CC=C(C)C(O[C@H]3CC(OC)C(O[C@H]4CC(OC)C(O)C(C)O4)C(C)O3)C(C)C=CC=C3CO[C@@H]4C(O)C(C)=C[C@@H](C(=O)O1)[C@]34O)O2 (some centres undefined)	x	x	x	x	x	102.8*
Cc1ccc2c(c1)C1CN(C)CCC1N2C(=O)c1cccs1 (centres undefined)	x	-0.8	-1.0	14.4	-1.1	-9.2
CSc1ncc(/C=C2/C(=O)NC(=O)N(c3ccc(Cl)cc3)C2=O)cn1	x	63.7*	x	16.1	12.6	x
COc1ccc(OC(=O)N(C)C[C@@H]2OCc3ccccc3-c3c(n(C)c4ccccc34)C(=O)N([C@@H](C)CO)C[C@@H]2C)cc1	x	x	x	x	-0.3	x
O=c1[nH]c(CN2CC=C(c3ccccc3)CC2)nc2scc(-c3ccccc3)c12	x	14.5	64.2*	14.4	-9.7	80.9*
O=C(Cc1ccccc1)N1CCCCN2[C@@H](CO)[C@H](c3ccc(C#Cc4ccccc4)cc3)[C@@H]2C1	6.2	x	x	x	-6.7	x
SMILES	PglD inh	Rtt109 Vps75	SKKanGAS inh	PfHsp90 set2	FN deposit inh	CSC inhib
CCCCCCn1c(=O)c(C(=O)Nc2c(C)n(C)n(-c3ccccc3)c2=O)c(O)c2ccccc21	2.2	6.6	88.5*	-5.2	-4.2	41.2
CN1[C@@H](CO)[C@@H]2c3ccccc3NC[C@@H]21	-2.5	x	x	x	-11.2	x
CC(=O)NC1CC2CCC(C1)N2 (centres undefined)	4.5	-1.3	2.1	-8.2	-9.8	-0.6
COc1ccc(N=Cc2c(O)n(Cc3ccccc3)c(=S)[nH]c2=O)c(OC)c1	x	0.6	2.0	-1.1	2.7	5.5
O=[N+]([O-])c1oc2ccc3ccccc3c2c1CCO	x	3.7	x	136.4*	4.9	x
CCCCCCn1c(=O)c(C(=O)Nc2nc(CC(=O)OCC)cs2)c(O)c2ccccc21	x	0.8	-9.3	-10.0	-6.0	4.1
O=C(O)[C@H]1[C@H](CO)[C@H]2Cn3c(ccc(-c4cccnc4)c3=O)[C@@H]1N2S(=O)(=O)c1ccccc1F	-1.2	x	x	x	x	x
COC(=O)C1=C(c2ccc3ccccc3c2)C[C@@H]2CC[C@H]1N2C	2.0	4.3	x	7.3	-9.7	8.2
Oc1cc(Cl)c(Cl)cc1Cl	x	x	x	x	-1.1	x
C[C@@H]1O[C@@H](O[C@H]2C[C@@H](O)[C@]3(CO)[C@H]4[C@H](O)C[C@]5(C)[C@@H](C6=CC(=O)OC6)CC[C@]5(O)[C@@H]4CC[C@]3(O)C2)[C@H](O)[C@H](O)[C@H]1O	1.6	-1.8	-1.7	-2.2	x	95.0*
O=C(Cc1ccncc1)N1CCCCN2[C@H](CO)[C@@H](c3ccc(C#Cc4ccccc4F)cc3)[C@@H]2C1	2.5	x	x	x	11.1	x
Cc1cccc(-n2c(/C=C/c3ccc([N+](=O)[O-])o3)nc3ccccc3c2=O)c1	-1.8	4.2	20.5	-27.5	4.5	88.6*
COc1ccc(C#Cc2ccc([C@@H]3[C@H](CO)N4CCCCN(C(=O)Cc5ccccc5)C[C@@H]34)cc2)cc1	8.7	x	x	x	-4.2	x
CN1[C@@H]2CN(S(C)(=O)=O)C[C@H]1C2c1ccc(Br)cc1 (some centres undefined)	x	x	x	x	-0.5	x
Cc1ccc2c(c1)C1C[N+](C)(CC(=O)c3ccc(Cl)cc3Cl)CCC1N2C(=O)c1ccc(F)cc1 (centres undefined)	2.4	56.6*	x	-4.9	-9.1	6.9
Clc1ccc(C(Cn2ccnc2)OCc2csc3c(Cl)cccc23)c(Cl)c1 (centres undefined)	9.9	-4.9	x	86.1*	-7.4	106.9*
CCC(C)n1c(O)c(/C=N/NC(=O)c2ccncc2)c(=O)[nH]c1=S (centres undefined)	x	-2.1	91.0*	13.7	-1.0	17.0
COc1ccc(OC)c(N=Cc2c(O)n(Cc3ccccc3)c(=S)[nH]c2=O)c1	6.1	-7.2	50.7*	0.2	8.3	-2.2
CCCCN=C[C@]12CCC(O)CC1(O)CCC1[C@@H]2CC[C@]2(C)[C@H](C3C=CC(=O)O3)CCC12O (some centres undefined)	-2.8	-0.1	-3.3	15.3	-13.8	98.6*
CN(C)C1C(=O)C(C(N)=O)=C(O)C2(O)C(=O)C3=C(O)c4c(O)cccc4C(C)(O)C3CC12 (centres undefined)	-6.3	-1.8	102.1*	-8.8	x	-9.5
COc1cccc(NP(=O)(Oc2ccccc2Cl)Oc2ccccc2Cl)c1	0.3	1.7	19.7	-13.8	-0.9	34.0
